Data on 13 compounds can be found in ChEMBL document CHEMBL3227986, “Design of species- or isozyme-specific enzyme inhibitors. 1. Effect of thymidine substituents on affinity for the thymidine site of hamster cytoplasmic thymidine kinase” (J Med Chem, 1979).

Experiment [1] addresses T1, Thymidine kinase, cytosolic (Homo sapiens) (UniProt P04183).
T1 sequence (whole entry): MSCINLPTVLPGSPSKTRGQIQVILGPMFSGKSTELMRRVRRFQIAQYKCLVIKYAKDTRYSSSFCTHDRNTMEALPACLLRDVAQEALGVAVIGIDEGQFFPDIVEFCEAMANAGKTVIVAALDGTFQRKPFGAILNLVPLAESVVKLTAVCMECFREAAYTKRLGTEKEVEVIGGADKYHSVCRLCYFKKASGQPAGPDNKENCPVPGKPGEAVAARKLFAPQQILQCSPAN
The experiment can be described thus: Effect on human cytoplasmic thymidine kinase using [14C]thymidine at 2 mM after 10 mins by liquid scintillation spectrometer analysis relative to control in presence of Mg2+.

Experiment [2] deals with T2, Thymidine kinase 2, mitochondrial (Homo sapiens) (UniProt O00142).
T2 sequence (whole entry): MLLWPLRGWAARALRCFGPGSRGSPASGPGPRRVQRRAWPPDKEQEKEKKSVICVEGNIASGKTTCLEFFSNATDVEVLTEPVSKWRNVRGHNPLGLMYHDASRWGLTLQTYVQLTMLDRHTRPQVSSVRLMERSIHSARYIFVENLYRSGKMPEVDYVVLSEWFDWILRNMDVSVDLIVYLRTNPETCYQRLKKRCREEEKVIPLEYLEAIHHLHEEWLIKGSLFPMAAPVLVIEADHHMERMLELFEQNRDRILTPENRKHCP
As to the kind of experiment: Effect on human mitochondrial thymidine kinase using [14C]thymidine at 2 mM after 10 mins by liquid scintillation spectrometer analysis relative to control in presence of Mg2+.

Experiment [3] concerns the target T3, Thymidine kinase, cytosolic (Cricetulus griseus) (UniProt P09768).
T3 sequence (whole entry): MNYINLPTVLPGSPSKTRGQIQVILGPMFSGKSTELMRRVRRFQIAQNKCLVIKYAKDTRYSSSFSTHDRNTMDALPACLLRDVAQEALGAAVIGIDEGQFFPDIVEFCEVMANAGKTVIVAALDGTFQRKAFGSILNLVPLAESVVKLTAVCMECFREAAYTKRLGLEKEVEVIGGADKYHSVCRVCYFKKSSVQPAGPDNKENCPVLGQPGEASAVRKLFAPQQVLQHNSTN
As to the kind of experiment: Effect on thymidine kinase in BHK21 (C13) cells using [14C]thymidine at 5 mM after 10 mins by liquid scintillation spectrometer analysis relative to control in presence of Mg2+. The class given is cell-based. Conditions: Mesocricetus auratus. In outline: (§1)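 BHK21(C13) high-speed supernatant, 10 min at 37 °C, [14C]TMP on DEAE-cellulose disks, scintillation counting. Phosphate donors (nucleoside triphosphates 5 mM, giving 2.5 mM Mg2+ triphosphates) tested with 14.4 μM [14C]thymidine. Inhibitor assays used 0.19 mM [14C]thymidine: 5-iodo nucleosides at 0.19 mM with saturating Mg2+-ATP, or dCTP 5 mM with ATP 5 mM and MgCl2 7.5 mM.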

In experiment [4] the target is T3, Thymidine kinase, cytosolic (Cricetulus griseus). The experiment can be described thus: Inhibition of thymidine kinase in BHK21 (C13) cells using [14C]thymidine at 100 to 200 uM after 10 mins by liquid scintillation spectrometer analysis relative to control in presence of Mg2+. The class given is cell-based. The following applies: Mesocricetus auratus.
The target is the same in experiment [5]. The experiment can be described thus: Inhibition of thymidine kinase in BHK21 (C13) cells using thymidine as substrate assessed as formation of TMP at 10 mM. The class given is cell-based. Conditions: Mesocricetus auratus. In outline: (§2)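 BHK21(C13) 100000g supernatant in Tris-HCl 0.05 M pH 8.0, ATP 5 mM, MgCl2 2.5 mM, [14C]thymidine 3.6 μM, 10 min at 37 °C. Reaction stopped by boiling; [14C]TMP bound to DEAE-cellulose disks and counted by liquid scintillation, corrected for unincubated blanks.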

The target is the same in experiment [6]. The experiment can be described thus: Inhibition of thymidine kinase in BHK21 (C13) cells using thymidine as substrate assessed as formation of TMP at 5 mM. The class given is cell-based. The following applies: Mesocricetus auratus. A digest of the protocol:
as §2

For experiment [7] the target is unchanged. As to the kind of experiment: Inhibition of thymidine kinase in BHK21 (C13) cells using thymidine as substrate assessed as formation of TMP at 0.2 mM. The class given is cell-based. Conditions: Mesocricetus auratus. A digest of the protocol:
as §2

Experiment [8] has the same target. The experiment can be described thus: Inhibition of thymidine kinase in BHK21 (C13) cells using thymidine as substrate assessed as formation of TMP at 0.1 mM. Conditions: Mesocricetus auratus. The class given is cell-based. A digest of the protocol:
as §2

For experiment [9] the target is unchanged. As to the kind of experiment: Inhibition of thymidine kinase in BHK21 (C13) cells using thymidine as substrate assessed as formation of TMP at 2 mM. The class given is cell-based. The following applies: Mesocricetus auratus. A digest of the protocol:
as §2

Experiment [10] has the same target. As to the kind of experiment: Inhibition of thymidine kinase in BHK21 (C13) cells using thymidine as substrate assessed as formation of TMP at 4 mM. Conditions: Mesocricetus auratus. The class given is cell-based. A digest of the protocol: as §2
For experiment [11] the target is unchanged. The experiment can be described thus: Inhibition of thymidine kinase in BHK21 (C13) cells using thymidine as substrate assessed as formation of TMP at 15.5 mM. Conditions: Mesocricetus auratus. The class given is cell-based. In outline: as §2
Experiment [12] has the same target. The experiment can be described thus: Inhibition of thymidine kinase in BHK21 (C13) cells using thymidine as substrate assessed as formation of TMP at 7.8 mM. Conditions: Mesocricetus auratus. The class given is cell-based. A digest of the protocol:
as §2

Experiment [13] shares this target. As to the kind of experiment: Inhibition of thymidine kinase in BHK21 (C13) cells using thymidine as substrate assessed as formation of TMP at 13.2 mM. The class given is cell-based. The following applies: Mesocricetus auratus. A digest of the protocol: as §2
For experiment [14] the target is unchanged. The experiment can be described thus: Inhibition of thymidine kinase in BHK21 (C13) cells using thymidine as substrate assessed as formation of TMP at 6.6 mM. The class given is cell-based. Conditions: Mesocricetus auratus. A digest of the protocol: as §2
For experiment [15], the target named is T2, Thymidine kinase 2, mitochondrial (Homo sapiens). The experiment can be described thus: Inhibition of human mitochondrial thymidine kinase using [14C]thymidine after 10 mins by liquid scintillation spectrometer analysis relative to control in presence of Mg2+.
In experiment [16] the target is T3, Thymidine kinase, cytosolic (Cricetulus griseus). As to the kind of experiment: Inhibition of thymidine kinase in BHK21 (C13) cells using [14C]thymidine after 10 mins by liquid scintillation spectrometer analysis relative to control in presence of Mg2+. The class given is cell-based. The following applies: Mesocricetus auratus. In outline: as §1
Experiment [17] addresses T1, Thymidine kinase, cytosolic (Homo sapiens). As to the kind of experiment: Inhibition of human cytoplasmic thymidine kinase using [14C]thymidine after 10 mins by liquid scintillation spectrometer analysis relative to control in presence of Mg2+.
The target of experiment [18] is T2, Thymidine kinase 2, mitochondrial (Homo sapiens). The experiment can be described thus: Inhibition of human mitochondrial thymidine kinase using [14C]thymidine at 0.19 mM after 10 mins by liquid scintillation spectrometer analysis relative to control in presence of Mg2+.
In experiment [19] the target is T3, Thymidine kinase, cytosolic (Cricetulus griseus). As to the kind of experiment: Inhibition of thymidine kinase in BHK21 (C13) cells using thymidine as substrate assessed as formation of TMP at […]. The following applies: Mesocricetus auratus. The class given is cell-based.
Experiment [20] has the same target. As to the kind of experiment: Inhibition of thymidine kinase in BHK21 (C13) cells using thymidine as substrate assessed as formation of TMP at 0.74 mM. The class given is cell-based. Conditions: Mesocricetus auratus. A digest of the protocol:
as §2

Active and inactive are the calls of the source. The calls are words filed in the database; no cut-off is given here.

As for `Nc1ccn([C@@H]2O[C@H](COP(=O)(O)OP(=O)(O)OP(=O)(O)O)[C@@H](O)[C@H]2O)c(=O)n1`, the Activity in experiment [1] came out at 21%; in [2], 79%; in [3], 15%.

By inhibition is commonly meant how much of the control response was suppressed. `CCC(=O)NCC(OP(=O)(O)OP(=O)(O)OP(=O)(O)O)[C@H]1O[C@@H](n2cc(C)c(=O)[nH]c2=O)C[C@@H]1O` (single isomer, unassigned; more polar): the inhibition result in experiment [4] is “Active”.

`CCNc1ccn([C@H]2C[C@H](O)[C@@H](CO)O2)c(=O)n1`: the inhibition in experiment [5] came to 38%; in experiment [6], 24%.

Consider `CCn1c(=O)c(C)cn([C@H]2C[C@H](O)[C@@H](CO)O2)c1=O`, for which the inhibition in experiment [7] was determined as 26%; in [8] it was 13%.

As for `O=C(CI)NCCC(=O)Nc1cn([C@H]2C[C@H](O)[C@@H](CO)O2)c(=O)[nH]c1=O`, the inhibition in [9] amounted to 22%; in experiment [10], 36%.

For the compound `CCCn1c(=O)c(C)cn([C@H]2C[C@H](O)[C@@H](CO)O2)c1=O`, the inhibition was found to be 34% in experiment [7] and 16% in experiment [8].

With `CCCn1c(=O)ccn([C@H]2C[C@H](O)[C@@H](CO)O2)c1=O`, the inhibition is 36% in experiment [11] and 18% in experiment [12].

As for `CCCC(=O)NC[C@H]1O[C@@H](n2cc(C)c(=O)[nH]c2=O)C[C@@H]1O`, the inhibition turned out to be 77% in experiment [13] and 38% in [14].

On to `Nc1ccn([C@H]2C[C@H](O)[C@@H](COP(=O)(O)OP(=O)(O)OP(=O)(O)O)O2)c(=O)n1`, for which the inhibition in experiment [15] turned out to be 82%; in experiment [16], 27%; in [17] it was 15%.

For the compound `CCC(=O)NCC(OP(=O)(O)OP(=O)(O)OP(=O)(O)O)[C@H]1O[C@@H](n2cc(C)c(=O)[nH]c2=O)C[C@@H]1O` (single isomer, unassigned), the inhibition result in experiment [4] is “Active”.

Regarding `O=c1[nH]c(=O)n([C@H]2C[C@H](O)[C@@H](CO)O2)cc1I`, the inhibition in [18] turned out to be 31%.

For `Nc1ccn([C@H]2C[C@H](O)[C@@H](CO)O2)c(=O)n1`, the figures for the inhibition in [19] and in experiment [20] were 10% and 24%, respectively.

As for `Nc1ncnc2c1ncn2[C@@H]1O[C@H](COP(=O)(O)OP(=O)(O)OP(=O)(O)O)[C@@H](O)[C@H]1O`, the Activity in [1], in experiment [2] and in [3] was 100% throughout.
